APP 5'UTR act: activators of APP 5'UTR luciferase reporter, primary screen, SH-SY5Y cells. SH-SY5Y APP 5'UTR luciferase reporter, luminescence; zero percent = DMSO vehicle wells. activation, % at 2 µM. 1% of 190,000 active. AID 1276, 2008;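 active means activation above a set limit, based on mean plus 3 SD of controls, cut at about 140% in these data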
Pf gamet viab: late stage P. falciparum gametocyte viability inhibitors, primary screen, ATP luminescence, HTS | P. falciparum stage V gametocytes, 24 h | inhibition, % at 10.9 µM | 0.065% of 150,000 active;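 active means inhibition above the mean plus 3 SD of compounds within the control limits, set per campaign, cut at about 38% in these data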
STAT3 activator: IL-6 driven STAT3 reporter potentiators, primary screen, U3A cells, luciferase, luminescence, MLSCN library | 0.91% of 190,000 active | IL-6 STAT3-luciferase reporter; 100% = signal with IL-6 EC80 alone | activation (% of control), % at 5.6 µM | AID 871, 2007;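 active means activation above the screen-wide mean of compound activation plus 3 SD, cut at about 130% in these data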
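Material: STAT1-lacking human U3A cells, STAT3 luciferase reporter | Benchmarks: IL-6-only wells as 100% reference | Probe or stimulus: IL-6 (33 ng/mL) | Timing: Compound 1 h, then IL-6 6 h at 37 °C | Detection: Luminescence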
STAT1 blocker: STAT1 signaling inhibitors, primary screen, cell-based, HTS, luciferase reporter. NIH 3T3 STAT1-luciferase reporter, IFN-gamma, luminescence. inhibition, % at 5.5 µM. 0.35% of 200,000 active. AID 920, 2007;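 active means inhibition above a set limit, the mean inhibition across all tested compounds plus 3 SD, cut at about 34% in these data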
STAT1 act: STAT1 signaling activators, primary screen, cell-based, HTS, luciferase reporter | NIH 3T3 STAT1-luciferase reporter, IFN-gamma, luminescence; 100% = IFN-gamma alone, no compound | activation (% of control), % at 5.5 µM | 2.6% of 200,000 active;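 active means activation above the screen-wide mean activation plus 3 SD, cut at about 130% in these data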
NF-kB neuron act: activators of NF-kB expression in neurons, primary screen, cell-based, HTS. AID 1239, 2008. 1.6% of 190,000 active. fold change at 12.5 µM. human neuronal cells, NF-kB reporter expression; active compounds read high; in the data active means fold change above about 3.3
Of the large screens only hits and unclear results are named; the others gave an inactive call. An excerpt weighted towards active compounds, which were near 3.9% of everything screened.

CCCc1nc(Nc2nc3ccccc3o2)nc(C)c1C(=O)OCC	STAT1 act 144.4
Cc1c(NC(=O)CC2NC(=O)NC2=O)c(=O)n(-c2ccccc2)n1C (stereo not given)	none (no result: Pf gamet viab)
O=C(Nc1ccccc1)c1cc2ccc3ccccc3c2s1	none (no result: APP 5'UTR act, STAT3 activator, STAT1 blocker, STAT1 act, NF-kB neuron act)
CC(C)NC(=O)CN1CCC(c2ccccc2)C(O)C1 (stereo not given)	none
CCc1ccc(/C=C/C(=O)C2C(=O)c3ccccc3C2=O)cc1	STAT1 blocker 39 (no result: Pf gamet viab)
COc1ccc(CCN2CC(C(=O)NCc3ccc(F)cc3)CC2=O)cc1OC (stereo not given)	none (no result: APP 5'UTR act, STAT3 activator, STAT1 blocker, STAT1 act, NF-kB neuron act)
CC(C)c1ccc2oc(-c3ccc(NC(=O)c4ncn[nH]4)cc3)nc2c1	STAT1 act 136 (no result: Pf gamet viab)
CCC(C)c1ccc(OCc2ccc(C(=O)OC)o2)cc1 (stereo not given)	none (no result: APP 5'UTR act, STAT3 activator, STAT1 blocker, STAT1 act, NF-kB neuron act)
Nc1ccc2oc(-c3cccs3)nc2c1	STAT1 act 149 (no result: Pf gamet viab)
CCc1nnc(NC(=O)c2ccc(Br)o2)s1	none (no result: APP 5'UTR act, STAT3 activator, STAT1 blocker, STAT1 act, NF-kB neuron act)
CN(C)c1ccc(C(=S)Nc2ccccc2)cc1	STAT1 act 138.8 (no result: Pf gamet viab)
Cc1c(Cl)cccc1NC(=S)N(Cc1cccnc1)Cc1ccccc1Cl	none (no result: Pf gamet viab)
Cc1ccccc1C(=O)N/N=C/c1ccccn1	STAT1 act 136
CN=c1scc(-c2ccccc2F)n1/N=C/c1ccc(O)c(O)c1O	STAT1 blocker 87
COc1ccc(CCNC(=O)c2[nH]c(C)c(C(C)=O)c2C)cc1	none
COc1cccc(-c2nc(NC(C)C)c3ccccc3n2)c1O	STAT3 activator 134.0
O=C(CCCc1ccccc1)c1ccc2c(c1)OCCO2	STAT1 blocker 92 (no result: APP 5'UTR act, Pf gamet viab)
CN(c1ccc(C(=O)NCCc2ccccc2)cc1)S(C)(=O)=O	STAT1 act 140.7 (no result: Pf gamet viab)
Cc1cc(C)c[n+](-c2nc3ccccc3nc2C(=C=[N-])C#N)c1	NF-kB neuron act 4.4 (no result: Pf gamet viab)
Cc1cc(C)nc(SCC(=O)Nc2ccnc3ccccc23)n1	STAT1 blocker 36.3
Cc1ccn2cc(-c3cccc(NC(=O)C(C)C)c3)nc2c1	STAT1 act 132
CCOc1ccc(/C=N/NC(=O)c2[nH]ncc2Br)c(O)c1	NF-kB neuron act 4.4
CCC(=O)Nc1nc(N)n(-c2ccccc2)n1	none (no result: Pf gamet viab)
N#CCCN(C(=O)COc1ccc(C#N)cc1)c1ccc(F)cc1	none
Cc1c(C(=O)N2c3ccccc3Sc3ccccc32)cccc1[N+](=O)[O-]	none
O=C(Nc1ccc(SC(F)(F)F)cc1)c1ccccn1	APP 5'UTR act 149.6 (no result: Pf gamet viab)
COc1ccc(C(C)=O)cc1COC(=O)c1cccnc1SC	NF-kB neuron act 3.9
COc1ccccc1C(=O)Nc1ccc(N2CCCCC2)cc1	APP 5'UTR act 167.6, STAT3 activator 151.2, STAT1 act 139.5, NF-kB neuron act 4.94 (no result: Pf gamet viab)
CSc1ccccc1C(=O)C1CCCN(Cc2cnn(-c3ccccc3)c2)C1 (stereo not given)	none (no result: Pf gamet viab)
CCOC(=O)[C@H]1[C@H]2COc3ccc(OC)cc3[C@@H]2N2C(=O)c3cc(OC)ccc3NC(=O)[C@@]12C	none (no result: APP 5'UTR act, STAT3 activator, STAT1 blocker, STAT1 act, NF-kB neuron act)
CC(=O)c1cn(CCOc2ccc(F)cc2)c2ccccc12	none (no result: APP 5'UTR act, STAT3 activator, STAT1 blocker, STAT1 act, NF-kB neuron act)
COc1cc(/C=N\n2nnnc2N)ccc1OCc1ccc(F)cc1	none
Cc1cc(/C=C(\C#N)C(=O)Nc2ccccc2)c(C)n1-c1cccnc1	STAT1 act 132.9
Cc1ccc(-n2ncc(Cl)c2C(=O)NC2CC2)cc1	STAT1 act 141 (no result: Pf gamet viab)
CCOc1cccc2cc(C(C)=O)oc12	none
COC(=O)C1=C(CN2CCCc3ccccc32)NC(=O)NC1c1ccc(F)cc1 (stereo not given)	STAT1 blocker 59.5 (no result: Pf gamet viab)
COc1ccc(Br)cc1CN1CCCCCC1	none (no result: APP 5'UTR act, STAT3 activator, STAT1 blocker, STAT1 act, NF-kB neuron act)
COc1cccc2sc(Nc3nc(-c4ccccn4)cs3)nc12	STAT1 act 136 (no result: Pf gamet viab)
CCCOc1cccc(C(=O)Nc2ccc(Br)cc2F)c1	STAT1 act 135.9
CC(C(=O)Nc1cccnc1)C1Sc2ccccc2NC1=O (stereo not given)	none
O=C(NCCN1CCCCCC1)C1CCCN1S(=O)(=O)c1cccc2nsnc12 (stereo not given)	none (no result: APP 5'UTR act, STAT3 activator, STAT1 blocker, STAT1 act, NF-kB neuron act)
CC(=C\C(=O)O)/C(=C\c1cccc2ccccc12)C(=O)O	none (no result: APP 5'UTR act, STAT3 activator, STAT1 blocker, STAT1 act, NF-kB neuron act)
Cc1cc(C(=O)COC(=O)c2ccc(O)cc2)c(C)n1-c1ccccc1F	APP 5'UTR act 185.0
Cc1cc(C)nc(NS(=O)(=O)c2ccc(CC(C)C)cc2)c1	none (no result: APP 5'UTR act, STAT3 activator, STAT1 blocker, STAT1 act, NF-kB neuron act)
Cc1ccc2oc(-c3ccc(NC(=O)c4cccnc4)cc3)nc2c1	APP 5'UTR act 225, STAT1 act 144
O=C(Nc1ccc2c(c1)CCC2)c1cnc(Cl)c(Cl)c1	APP 5'UTR act 149.0, STAT1 act 134.9, NF-kB neuron act 3.82
O=C(COC(=O)c1ccccc1Cc1ccccc1)Nc1ccc(SC(F)F)cc1	STAT1 act 132.0
COC(=O)[C@@H](CC(C)C)NS(=O)(=O)N(Cc1ccccc1)[C@@H](CC(C)C)C(=O)OC	none (no result: APP 5'UTR act, STAT3 activator, STAT1 blocker, STAT1 act, NF-kB neuron act)
O=C(Nc1ccc2c(c1)OCCO2)NC1CCCCC1	APP 5'UTR act 138, STAT1 act 129, NF-kB neuron act 5.2 (no result: Pf gamet viab)
O=C/C(=C\Nc1ccccn1)c1nc2cc(Cl)ccc2o1	STAT3 activator 134.5 (no result: Pf gamet viab)
O=C(Nc1cccc(NC(=O)c2ccc3c(c2)OCO3)c1)c1ccccc1	none
Cc1cc(Cl)n2c(nc3cc(F)c(F)cc32)c1C#N	STAT1 act 131.4 (no result: Pf gamet viab)
Nc1ccc2oc3ccc(N)cc3c(=O)c2c1	STAT1 act 143.0 (no result: APP 5'UTR act, Pf gamet viab)
O=C1CN(C(=S)NC(=O)c2ccc(-c3ccccc3)cc2)CCN1	STAT1 act 132.9
CCN1CC(c2ccccc2)C(c2ccc(Cl)cc2)=N1 (stereo not given)	none
C(=N\Nc1nccc(-c2cccnc2)n1)/c1ccccc1	none (no result: APP 5'UTR act, STAT3 activator, STAT1 blocker, STAT1 act, NF-kB neuron act)
Cc1ccc2nc(-c3cccnc3)oc2c1	none
COC(=O)COc1cccc(NC(=O)C(c2ccccc2)c2ccccc2)c1	none (no result: APP 5'UTR act, STAT3 activator, STAT1 blocker, STAT1 act, NF-kB neuron act)
Cc1cc(C(=O)c2ccc3ccccc3c2)c(C)o1	none (no result: APP 5'UTR act, STAT3 activator, STAT1 blocker, STAT1 act, NF-kB neuron act)
CC(C)c1ccc2oc(-c3ccc(N)cc3)nc2c1	NF-kB neuron act 3.4
N#C/C(=N\Nc1cccc(C(F)(F)F)c1)C(=O)c1ccsc1	none (no result: APP 5'UTR act, STAT3 activator, STAT1 blocker, STAT1 act, NF-kB neuron act)
Cc1cc(C(=O)O)ccc1-n1c(C)cc(/C=C(/C#N)C(=O)Nc2ccccc2)c1C	none
N#Cc1cc2ccccc2nc1SCc1ccccn1	APP 5'UTR act 186, STAT1 act 147, NF-kB neuron act 5.3 (no result: Pf gamet viab)
NNC(=O)CN1CCCc2ccccc21	STAT1 act 148
CC(Sc1nnnn1-c1ccc(Cl)cc1)C(=O)NCC(=O)Nc1ccc(F)c(F)c1F (stereo not given)	none
CC(=O)N1CCN(c2ccc(NC(=O)c3cccc([N+](=O)[O-])c3)cc2)CC1	none (no result: APP 5'UTR act, STAT3 activator, STAT1 blocker, STAT1 act, NF-kB neuron act)
CN=c1scc(-c2ccccc2F)n1/N=C/c1ccc[nH]1	STAT1 blocker 97
Cn1cccc1C(=O)C(=O)Nc1cc(Cl)cc(Cl)c1	none

High-throughput results from PubChem.
